Source: ChEMBL document CHEMBL4020770, “Discovery of N-substituted-endo-3-(8-aza-bicyclo[3.2.1]oct-3-yl)-phenol and -phenyl carboxamide series of μ-opioid receptor antagonists” (Bioorg Med Chem Lett, 2017)

Key:
[1] = target: Kappa-type opioid receptor (Cavia porcellus, UniProt P41144); assay: Displacement of [3H]DPN from guinea pig kappa opioid receptor expressed in CHOK1 cell membranes
Outline: (§1)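 Competition binding with the radioligand [3H]-DPN on membranes from CHO-K1 cells stably transfected with human recombinant μ or δ opioid receptor or guinea pig κ opioid receptor. Affinity is reported as pKi.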

[2] = target: Delta-type opioid receptor (Homo sapiens, UniProt P41143); assay: Displacement of [3H]DPN from recombinant human delta opioid receptor expressed in CHOK1 cell membranes; outline: as §1
[3] = (§2) Half life in rat liver microsomes; assay type: ADME, microsome; conditions: liver microsomes
Mu-type opioid receptor [4] = target: T1, Mu-type opioid receptor (Homo sapiens, UniProt P35372); assay: Intrinsic activity at recombinant human mu opioid receptor expressed in CHOK1 cells by [35S]GTPgammaS binding assay relative to DAMGO; assay type: functional, cell-based
Outline: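 Membranes from CHO-K1 cells stably transfected with human recombinant μ-opioid receptor; agonist activity measured as [35S]-GTPγS binding. Maximum compound-evoked response minus basal, expressed as percentage of the maximum response evoked by DAMGO.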

[5] = (§3) Half life in dog liver microsomes; assay type: ADME, Canis lupus familiaris, microsome; conditions: liver microsomes
[6] = (§4) Half life in human liver microsomes; assay type: ADME, microsome; conditions: liver microsomes
Mu-type opioid receptor [7] = target: T1, Mu-type opioid receptor; assay: Displacement of [3H]DPN from recombinant human mu opioid receptor expressed in CHOK1 cell membranes; outline: as §1
Liver [8] = assay: as §2; assay type: ADME, microsome; conditions: microsomes
Liver [9] = assay: as §4; assay type: ADME, microsome; conditions: microsomes
Liver [10] = assay: as §3; assay type: ADME, Canis lupus familiaris, microsome; conditions: microsomes

T1 sequence (P35372 whole entry): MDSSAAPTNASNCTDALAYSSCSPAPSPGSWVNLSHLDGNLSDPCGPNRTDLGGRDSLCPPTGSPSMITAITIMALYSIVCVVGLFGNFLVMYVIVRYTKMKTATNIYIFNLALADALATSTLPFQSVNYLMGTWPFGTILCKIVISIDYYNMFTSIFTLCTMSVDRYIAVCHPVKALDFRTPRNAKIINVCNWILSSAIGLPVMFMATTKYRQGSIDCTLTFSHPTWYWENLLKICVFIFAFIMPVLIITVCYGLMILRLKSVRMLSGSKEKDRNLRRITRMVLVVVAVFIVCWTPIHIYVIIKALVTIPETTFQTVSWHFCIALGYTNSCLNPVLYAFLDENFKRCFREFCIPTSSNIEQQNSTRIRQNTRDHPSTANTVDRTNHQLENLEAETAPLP
Kappa-type opioid receptor, sequence (P41144 whole entry): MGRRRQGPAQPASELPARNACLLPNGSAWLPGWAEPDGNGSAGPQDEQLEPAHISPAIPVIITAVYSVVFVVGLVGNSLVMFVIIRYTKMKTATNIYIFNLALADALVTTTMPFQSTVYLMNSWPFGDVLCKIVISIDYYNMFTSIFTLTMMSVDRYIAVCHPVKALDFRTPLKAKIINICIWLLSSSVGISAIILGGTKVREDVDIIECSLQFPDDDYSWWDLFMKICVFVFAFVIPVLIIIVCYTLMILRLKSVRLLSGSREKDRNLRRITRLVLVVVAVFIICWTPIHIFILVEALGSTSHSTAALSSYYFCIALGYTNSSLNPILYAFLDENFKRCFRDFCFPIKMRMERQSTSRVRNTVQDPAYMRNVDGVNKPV
Delta-type opioid receptor, sequence (P41143 whole entry): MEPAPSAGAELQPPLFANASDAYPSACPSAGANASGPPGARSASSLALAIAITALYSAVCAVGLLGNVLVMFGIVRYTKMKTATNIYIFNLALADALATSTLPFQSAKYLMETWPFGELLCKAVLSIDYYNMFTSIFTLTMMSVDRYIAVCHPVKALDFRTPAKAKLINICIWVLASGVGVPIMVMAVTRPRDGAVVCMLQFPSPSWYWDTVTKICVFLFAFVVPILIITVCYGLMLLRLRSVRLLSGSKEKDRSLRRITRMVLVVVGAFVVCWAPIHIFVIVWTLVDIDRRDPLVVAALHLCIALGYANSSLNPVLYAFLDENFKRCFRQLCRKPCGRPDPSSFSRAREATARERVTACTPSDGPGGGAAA

SMILES	Ki [1] [nM]	Ki [2] [nM]	half-life [3] [min]	Intrinsic activity (Mu-type opioid receptor [4]) [%]	half-life [5] [min]	half-life [6] [min]	Ki (Mu-type opioid receptor [7]) [nM]	t1/2 (Liver [8]) [min]	t1/2 (Liver [9]) [min]	t1/2 (Liver [10]) [min]
C[C@H]1CN(C[C@H](Cc2ccccc2)C(=O)NCC(=O)O)CC[C@@]1(C)c1cccc(O)c1 [ALVIMOPAN]	5.01	5.01	> 90	-6	> 90	> 90				
O=C1c2ccccc2C(=O)N1CCCCN1[C@@H]2CC[C@@H]1CC(c1cccc(O)c1)C2 (relative stereo; 21a)	0.794	25.1	18		11	33	0.794			
NC(=O)c1cccc(C2C[C@H]3CC[C@H](C2)N3Cc2c(F)cccc2F)c1 (relative stereo; 26b)	398	5010					1260	74		
NC(=O)c1cccc(C2C[C@H]3CC[C@H](C2)N3CCCOc2ccccc2)c1 (relative stereo)	0.794	3.98	2		7	> 90	0.2			
NC(=O)c1cccc(C2C[C@H]3CC[C@H](C2)N3Cc2c(F)cccc2F)c1 (relative stereo; 26a)	15.8	316			> 90	> 90	31.6	26		
CC(C)(C)c1ccc(CN2[C@@H]3CC[C@@H]2CC(c2cccc(O)c2)C3)cc1 (relative stereo; 20a)	0.1	0.501	2		5		0.1		16	
NC(=O)c1cccc(C2C[C@H]3CC[C@H](C2)N3CC(O)Cc2ccccc2)c1 (stereo in doubt; 31b)	79.4	501					31.6	14		59
NC(=O)c1cccc(C2C[C@H]3CC[C@H](C2)N3CC(=O)C2CCCCC2)c1 (relative stereo; 30b)	20	398					15.8	81		9
NC(=O)c1cccc(C2C[C@H]3CC[C@H](C2)N3CCCCN2C(=O)c3ccccc3C2=O)c1 (relative stereo; 29a)	3.16	79.4	> 90		18	> 90	1.58			
NC(=O)c1cccc(C2C[C@H]3CC[C@H](C2)N3CC(=O)C2CCCCC2)c1 (relative stereo; 30a)	0.1	2	70			> 90	0.158			21
CCCCCCCN1[C@@H]2CC[C@@H]1CC(c1cccc(O)c1)C2 (relative stereo; 17b)	25.1	251					20	2	2	9
Oc1cccc(C2C[C@H]3CC[C@H](C2)N3CCCc2ccccc2)c1 (relative stereo; 12a)	0.1	0.794	2		2	15	0.1			
CC(C)(C)c1ccc(CN2[C@@H]3CC[C@@H]2CC(c2cccc(C(N)=O)c2)C3)cc1 (relative stereo; 28a)	0.1	1.58	> 90		> 90	> 90	0.1			
CCCCCCCN1[C@@H]2CC[C@@H]1CC(c1cccc(C(N)=O)c1)C2 (relative stereo)	0.398	3.16					0.398	> 90	40	20
Oc1cccc(C2C[C@H]3CC[C@H](C2)N3CCCOc2ccccc2)c1 (relative stereo; 19a)	0.251	1.58	2			25	0.1			9
O=C(CN1[C@@H]2CC[C@@H]1CC(c1cccc(O)c1)C2)C1CCCCC1 (relative stereo; 22a)	0.01	0.501	2		2	12	0.1			
O=C1c2ccccc2C(=O)N1CCCCN1[C@@H]2CC[C@@H]1CC(c1cccc(O)c1)C2 (relative stereo; 21b)	79.4	794					39.8	21	38	12
C[N+]1(CC2CC2)CC[C@]23c4c5ccc(O)c4O[C@H]2C(=O)CC[C@@]3(O)[C@H]1C5 (stereo not given in full) [METHYLNALTREXONE]	20		> 90	24	> 90	> 90	7.94			
NC(=O)c1cccc(C2C[C@H]3CC[C@H](C2)N3CCCc2ccccc2)c1 (relative stereo; 24a)	0.158	1.26				> 90	0.126	> 90		> 90
CCCCCCCN1[C@@H]2CC[C@@H]1CC(c1cccc(C(N)=O)c1)C2 (stereo not given in full)		501					31.6	7	10	2
NC(=O)c1cccc(C2C[C@H]3CC[C@H](C2)N3CCCc2ccccc2)c1 (relative stereo; 24b)		200					15.8	11		18
NC(=O)c1cccc(C2C[C@H]3CC[C@H](C2)N3CC(O)Cc2ccccc2)c1 (relative stereo)	0.316	3.98			> 90	> 90	0.251	31		
